ChEMBL document CHEMBL1122913, “Novel dopamine receptor agonists and antagonists with preferential action on autoreceptors” (1985)
The source made the active and inactive calls. The rule behind the calls is not given here.

Legend:
Rattus norvegicus [1] = species: Rattus norvegicus; test: Locomotor activity after reserpine pretreatment in rat; type: functional
In short: (§1)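 Rats received reserpine 10 mg/kg ip 6 h and DL-α-methyl-p-tyrosine methyl ester 250 mg/kg ip 1 h before, then test drug sc immediately before the session. Photocell counts accumulated over 30 min, mean ± SEM, n = 4-9; t test vs saline controls. Haloperidol 0.3 mg/kg ip 30 min before test drug used for blockade.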

Rattus norvegicus [2] = species: Rattus norvegicus; test: Locomotor activity after no pretreatment in rat at high-dose region expressed as percent of saline control; type: functional
Rattus norvegicus [3] = species: Rattus norvegicus; test: Locomotor activity after no pretreatment in rat at low-dose region expressed as percent of saline control; type: functional
Rattus norvegicus [4] = test: Effective dose against DOPA accumulation in rat brain limbic region after no pretreatment by subcutaneous administration; type: functional; conditions: sc
In short: (§2)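 Untreated male Sprague-Dawley rats (200-300 g) received test drug sc 65 min and NSD 1015 100 mg/kg ip 30 min before death; saline controls. Limbic or striatal DOPA measured by HPLC-electrochemical detection. ED50 is the dose giving half-maximal increase or decrease of DOPA formation, from 4-5 dose levels (n = 3-10); controls = 100%.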

Rattus norvegicus [5] = test: Effective dose against DOPA accumulation in rat brain limbic region after reserpine pretreatment by subcutaneous administration; type: functional; conditions: sc
In short: (§3)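 Male Sprague-Dawley rats (200-300 g), reserpine 5 mg/kg ip 18 h, test drug sc 60 min, and NSD 1015 100 mg/kg ip 30 min before death; saline controls. Limbic and striatal DOPA measured by HPLC-electrochemical detection. ED50 is the dose giving half-maximal decrease of DOPA formation, estimated from 4-7 dose levels (n = 3); controls = 100%.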

Rattus norvegicus [6] = test: Effective dose against DOPA accumulation in rat brain striatal region after no pretreatment by subcutaneous administration; type: functional; conditions: sc; in short: as §2
Rattus norvegicus [7] = test: Effective dose against DOPA accumulation in rat brain striatal region after reserpine pretreatment by subcutaneous administration; type: functional; conditions: sc; in short: as §3
Rattus norvegicus [8] = species: Rattus norvegicus; test: Locomotor activity after reserpine pretreatment in rat; Not Tested; type: functional, organism-based
Rattus norvegicus [9] = test: Effective dose against DOPA accumulation in rat brain limbic region after reserpine pretreatment by subcutaneous administration; No significant effect at 0.5 mg/kg intraperitoneal administration; type: functional, organism-based; set-up: dose 0.5 mg/kg
Rattus norvegicus [10] = test: Effective dose against DOPA accumulation in rat brain striatal region after reserpine pretreatment by subcutaneous administration; No significant effect at 0.5 mg/kg intraperitoneal administration; type: functional, organism-based; set-up: dose 0.5 mg/kg
Rattus norvegicus [11] = test: Effective dose against DOPA accumulation in rat brain limbic region after reserpine pretreatment by subcutaneous administration; No significant effect of 16 mg/kg subcutaneous administration; type: functional, organism-based; set-up: dose 16 mg/kg
Rattus norvegicus [12] = test: Effective dose against DOPA accumulation in rat brain striatal region after reserpine pretreatment by subcutaneous administration; No significant effect of 16 mg/kg subcutaneous administration; type: functional, organism-based; set-up: dose 16 mg/kg
Rattus norvegicus [13] = species: Rattus norvegicus; test: Locomotor activity after no pretreatment in rat at high-dose region expressed as percent of saline control; Inactive; type: functional, organism-based
Rattus norvegicus [14] = species: Rattus norvegicus; test: Locomotor activity after no pretreatment in rat at low-dose region expressed as percent of saline control; Inactive; type: functional, organism-based
Rattus norvegicus [15] = test: Effective dose against DOPA accumulation in rat brain striatal region after no pretreatment by subcutaneous administration; No significant effect of 16 mg/kg subcutaneous administration; type: functional, organism-based; set-up: dose 16 mg/kg
Rattus norvegicus [16] = test: Effective dose against DOPA accumulation in rat brain limbic region after no pretreatment by subcutaneous administration; No significant effect of 16 mg/kg subcutaneous administration; type: functional, organism-based; set-up: dose 16 mg/kg
Rattus norvegicus [17] = species: Rattus norvegicus; test: Locomotor activity after reserpine pretreatment in rat(p<0.001); type: functional; in short: as §1

SMILES | Accumulated counts/30 min (Rattus norvegicus [1]) | Control (Rattus norvegicus [2]) | Control (Rattus norvegicus [3]) | ED50 (Rattus norvegicus [4]) | ED50 (Rattus norvegicus [5]) | ED50 (Rattus norvegicus [6]) | ED50 (Rattus norvegicus [7]) | Accumulated counts/30 min (Rattus norvegicus [8]) | ED50 (Rattus norvegicus [9]) | ED50 (Rattus norvegicus [10]) | ED50 (Rattus norvegicus [11]) | ED50 (Rattus norvegicus [12]) | Control (Rattus norvegicus [13]) | Control (Rattus norvegicus [14]) | ED50 (Rattus norvegicus [15]) | ED50 (Rattus norvegicus [16]) | Accumulated counts/30 (Rattus norvegicus [17]) | Accumulated counts/30 (Rattus norvegicus [1])
CCCN(CCC)[C@H]1CCc2c(O)cccc2[C@H]1C.Cl | 79 | 171% | 65% | 0.25 mg/kg | 0.09 mg/kg | 0.25 mg/kg | 0.1 mg/kg | – | – | – | – | – | – | – | – | – | – | –
O=C(CCCN1CCC(O)(c2ccc(Cl)cc2)CC1)c1ccc(F)cc1 [HALOPERIDOL] | – | 3% | 75% | 0.07 mg/kg | – | 0.07 mg/kg | – | inactive | inactive | inactive | – | – | – | – | – | – | – | –
CCCN(CCC)[C@@H]1CCc2c(OC)cccc2[C@@H]1C.Cl | 4 | 49% | 144% | 4 mg/kg | – | 3 mg/kg | – | – | – | – | inactive | inactive | – | – | – | – | – | –
CCCN(CCC)[C@H]1CCc2c(OC)cccc2[C@H]1C.Cl | 8 | – | – | – | 1.7 mg/kg | – | 1.8 mg/kg | – | – | – | – | – | inactive | inactive | inactive | inactive | – | –
CN1CCc2cccc3c2[C@H]1Cc1ccc(O)c(O)c1-3 [APOMORPHINE] | – | 277% | 52% | – | 0.06 mg/kg | – | 0.07 mg/kg | – | – | – | – | – | – | – | – | – | 361 | –
CCCN(CCC)[C@@H]1CCc2c(O)cccc2[C@@H]1C.Cl | – | 69% | 128% | 3 mg/kg | – | 2.8 mg/kg | – | – | – | – | inactive | inactive | – | – | – | – | – | 6
